Measured values from different studies.
Lines come from different studies, so protocols differ.
Effect on: cell growth or viability

Structure (SMILES)	cell line	technique	time	IC50
COc1ccc(CCN(C)CCc2ccc(OC)c(OC)c2)cc1OC	CAL-27		72 h	> 20 µM
Cc1ccc(C(=O)Nc2ccc(Oc3cc4cnn(C)c4cc3-c3cn[nH]c3)c(F)c2)c(=O)n1-c1ccc(F)cc1	NCI-H1993	ATP luminescence		0.076 µM
Clc1ccc(N2CCN(Cc3c[nH]c4ncccc34)CC2)cc1	CAL-27		72 h	> 20 µM
O=C(Nc1nnnn1C1CCCCC1)c1ccc2ccccc2c1	MCF-10A		48 h	81 µM
CN(C)CC[C@@H](c1ccc(Cl)cc1)c1ccccn1	CAL-27		72 h	> 20 µM
Cc1cn([C@H]2C[C@H](N=[N+]=[N-])[C@@H](CO)O2)c(=O)[nH]c1=O	VCaP	CCK-8	72 h	> 30 µM
NCCc1ccc(O)c(O)c1	CAL-27		72 h	> 20 µM
c1ccc(-c2cnc3c(n2)CCCC3)cc1	MCF-10A		48 h	> 50 µM
COc1ccc2c(c1OC)C(=O)O[C@@H]2[C@H]1c2c(cc3c(c2OC)OCO3)CCN1C	CAL-27		72 h	17 µM
CC(C)c1cccc(C(C)C)c1N1CCN(c2c(C(C)C)cccc2C(C)C)C1=[Se]	HCT-15	MTT	72 h	15.8 µM
CC(C)C[C@H](NC(=O)[C@H](Cc1ccccc1)NC(=O)c1cnccn1)B(O)O	P31-FUJ	ATP luminescence		0.0051 µM
CNC(=O)c1ccc(N2C(=S)N(c3cnc(C#N)c(C(F)(F)F)c3)C(=O)C23CCC3)cc1F	VCaP	ATP luminescence	6 days	0.39 µM
CC(C)C(=O)SCCCCCCC(=O)Nc1nc(-c2ccccc2)cs1	CAL-27		72 h	1.15 µM
O=C(c1cc(Cl)c(Cl)[nH]1)c1c(O)ccc(C(c2csc(-c3ccccc3O)n2)c2ccc(O)c(C(=O)c3cc(Cl)c(Cl)[nH]3)c2O)c1O	MDCK	MTT	72 h	67 µg/mL
O=C(C=C[c-]1cccc1)c1sccc1Br.[Fe+2].c1cc[cH-]c1	4T1	MTT	72 h	32.9 µM
CCCCc1ccc2[nH]c(NC(=O)OC)nc2c1	GTL 16	CCK-8	72 h	0.284 µM

Structure (SMILES)	cell line	technique	time	IC50
O=C(c1cc(Cl)c(Cl)[nH]1)c1c(O)ccc(Cc2cc(C(c3csc(-c4ccccc4O)n3)c3ccc(O)c(C(=O)c4cc(Cl)c(Cl)[nH]4)c3O)c(O)c(C(=O)c3cc(Cl)c(Cl)[nH]3)c2O)c1O (centres unmarked)	MDCK	MTT	72 h	28 µg/mL
Cc1cc(NC(=O)c2cccc3cc(-c4cccc5[nH]nc(N)c45)ccc23)ccc1F	GL261	CCK-8	72 h	> 20 µM
O=C1CCCCC1C1C2C=CC=CC1/C(=C/c1ccccc1)C2 (centres unmarked)	K562	flow cytometry		0.059 µM
CC(C)Oc1cccc(-c2cnc3c(n2)CCCC3)c1	MCF-10A		48 h	25 to 50 µM
O=C(NC(=S)NCc1ccc(CNC(=S)NC(=O)c2ccc3ccccc3c2)cc1)c1ccc2ccccc2c1	MCF-10A		48 h	91.4 µM
COc1cc(-c2ncn(/C=C\C(=O)OC(C)C)n2)cc(C(F)(F)F)c1	F-36P		72 h	0.063 µM
C=CC1=C(C(=O)O)N2C(=O)[C@@H](NC(=O)/C(=N\OCC(=O)O)c3csc(N)n3)[C@H]2SC1	VCaP	CCK-8	72 h	> 30 µM
CCCCCc1ccc(-c2cnc3c(n2)CCCC3)cc1	MCF-10A		48 h	> 50 µM
COc1cc(Nc2nccc(-c3cnn4nc(OC)ccc34)n2)cc(C(F)(F)F)c1	SCLC-21H	ATP luminescence		0.36 µM
CC(=O)O[C@@]12CO[C@@H]1C[C@H](O)[C@@]1(C)C(=O)[C@H](O)C3=C(C)[C@@H](OC(=O)[C@H](O)[C@@H](NC(=O)OC(C)(C)C)c4ccccc4)C[C@@](O)([C@@H](OC(=O)c4ccccc4)[C@H]21)C3(C)C	4T1	CCK-8	72 h	0.118 µM
CCCCOc1ccc(-c2cnc3c(n2)CCCC3)cc1	MCF-10A		48 h	25 to 50 µM
CC1(C)S[C@@H]2[C@H](NC(=O)[C@H](N)c3ccc(O)cc3)C(=O)N2[C@H]1C(=O)O	VCaP	CCK-8	72 h	> 30 µM
COc1cccc2c1C(=O)c1c(O)c3c(c(O)c1C2=O)C[C@@](O)(C(=O)CO)C[C@@H]3O[C@H]1C[C@H](N)[C@H](O)[C@H](C)O1	MCF-10A		48 h	1.2 µM
CCN(CC)CCOC(=O)C1(c2ccc([N+](=O)[O-])cc2)CCCC1	CAL-27		72 h	> 20 µM
CN(C)c1ccc2cc(C(=O)N[C@@H](CCCNC(=N)CCl)C(=O)NCc3ccccc3)ccc2c1	4T1		48 h	11.9 µM
CCCCOc1cccc(-c2cnc3c(n2)CCCC3)c1	MCF-10A		48 h	> 50 µM
